Values after ≈ are worked out from the molar mass of the structure shown. Active and inactive are the calls of the source. The calls are words filed in the database; no cut-off is given here.
System: Mycobacterium tuberculosis
Test: Antimycobacterial activity against drug-susceptible Mycobacterium tuberculosis H37Rv measured 24 hrs post dose by microplate alamar blue assay
Assay type: functional
Method in brief: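 Two-fold serial drug dilutions in 7H9 medium in 48-well plates, with H37Rv suspension added to give 4 × 10^-4 mg/mL bacteria per well. Plates were incubated at 37 °C, and alamar blue was added at an optimal time. The read was visual at 24 h after reagent addition. MIC was taken as the lowest concentration preventing the colour change.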

Row | SMILES | MIC
1 | CCCCCCCCc1c2[n+](cc3c(OC)c(OC)ccc13)CCc1cc(OCCCC)c(OCCCC)cc1-2.[Cl-] | 2 µg/mL
2 | CCCCCCCCc1c2[n+](cc3c(OC(=O)c4ccc(C)cc4)c(OC)ccc13)CCc1cc3c(cc1-2)OCO3.[Cl-] | 4 µg/mL
3 | CCCc1c2[n+](cc3c(OC)c(OC)ccc13)CCc1cc3c(cc1-2)OCO3 | inactive
4 | CCCCCCCCc1c2[n+](cc3c(OC)c(OC)ccc13)CCc1cc(OCCCC)c(O)cc1-2.[Cl-] | 8 µg/mL
5 | CCCCCCCCc1c2[n+](cc3c(OC)c(OC)ccc13)CCc1cc(OCC)c(O)cc1-2.[Cl-] | 2 µg/mL
6 | CCCCCCCCc1c2[n+](cc3c(OS(=O)(=O)c4ccc(C#N)cc4)c(OC)ccc13)CCc1cc3c(cc1-2)OCO3.[Cl-] | 8 µg/mL
7 | NNC(=O)c1ccncc1 [ISONIAZID] | 0.0625 µg/mL (≈ 0.456 µM)
8 | CCCCCCCCc1c2[n+](cc3c(OCc4ccccc4)c(OC)ccc13)CCc1cc(OCc3ccccc3)c(OCc3ccccc3)cc1-2.[Cl-] | 8 µg/mL
9 | CCCCCCCCc1c2[n+](cc3c(OCC)c(OC)ccc13)CCc1cc(OCC)c(O)cc1-2.[Cl-] | 4 µg/mL
10 | CCCCCCCCc1c2[n+](cc3c(OC)c(OC)ccc13)CCc1cc3c(cc1-2)OCO3.[Cl-] | 2 µg/mL
11 | CCCCCc1c2[n+](cc3c(OC)c(OC)ccc13)CCc1cc3c(cc1-2)OCO3 | inactive
12 | CCCCCCCCc1c2[n+](cc3c(OC)c(OC)ccc13)CCc1cc(OCCC)c(O)cc1-2.[Cl-] | 4 µg/mL
13 | CCCCCCCCc1c2[n+](cc3c(OC)c(OC)ccc13)CCc1cc(OCC)c(OCC)cc1-2.[Cl-] | 0.5 µg/mL
14 | CCCCCCCCc1c2[n+](cc3c(OCc4ccccc4)c(OC)ccc13)CCc1cc3c(cc1-2)OCO3.[Cl-] | 4 µg/mL
15 | CCc1c2[n+](cc3c(OC)c(OC)ccc13)CCc1cc3c(cc1-2)OCO3 | inactive
16 | COc1ccc2cc3[n+](cc2c1OC)CCc1cc2c(cc1-3)OCO2 | inactive
17 | CCCCCCCCc1c2[n+](cc3c(OCC)c(OC)ccc13)CCc1cc(OCC)c(OCC)cc1-2.[Cl-] | 0.125 µg/mL
18 | CCCCCCCCc1c2[n+](cc3c(OC)c(OC)ccc13)CCc1cc(OCc3ccccc3)c(O)cc1-2.[Cl-] | 2 µg/mL
19 | CCCCCCCCc1c2[n+](cc3c(OCCCC)c(OC)ccc13)CCc1cc3c(cc1-2)OCO3.[Cl-] | 8 µg/mL
20 | COc1ccc2c(C)c3[n+](cc2c1OC)CCc1cc2c(cc1-3)OCO2 | inactive

Row | SMILES | MIC
21 | CCCCCCCCc1c2[n+](cc3c(OC)c(OC)ccc13)CCc1cc(OCCC)c(OCCC)cc1-2.[Cl-] | 2 µg/mL
22 | CCCCCCCCc1c2[n+](cc3c(OCc4ccccc4)c(OC)ccc13)CCc1cc(OCc3ccccc3)c(O)cc1-2.[Cl-] | 0.5 µg/mL
23 | CCCCCCCCc1c2[n+](cc3c(OS(=O)(=O)c4ccc(C(F)(F)F)cc4)c(OC)ccc13)CCc1cc3c(cc1-2)OCO3.[Cl-] | 16 µg/mL
24 | CCCCCCCCc1c2[n+](cc3c(OC)c(OC)ccc13)CCc1cc(O)c(O)cc1-2.[Cl-] | 16 µg/mL
25 | CCCCCCCCc1c2[n+](cc3c(OC)c(OC)ccc13)CCc1cc(OC)c(OC)cc1-2.[Cl-] | 2 µg/mL
26 | CCCCCCCCc1c2[n+](cc3c(OCCC)c(OC)ccc13)CCc1cc(OCCC)c(O)cc1-2.[Cl-] | 4 µg/mL
27 | CCCCCCCCc1c2[n+](cc3c(OCC)c(OC)ccc13)CCc1cc3c(cc1-2)OCO3.[Cl-] | 4 µg/mL
28 | CCCCCCCCc1c2[n+](cc3c(O)c(OC)ccc13)CCc1cc(O)c(O)cc1-2.[Cl-] | 32 µg/mL
29 | CCCCCCc1c2[n+](cc3c(OC)c(OC)ccc13)CCc1cc3c(cc1-2)OCO3 | inactive
30 | CCCCCCCCc1c2[n+](cc3c(OC)c(OC)ccc13)CCc1cc(OC)c(O)cc1-2.[Cl-] | 2 µg/mL
31 | CCCCCCCCc1c2[n+](cc3c(OCCC)c(OC)ccc13)CCc1cc3c(cc1-2)OCO3.[Cl-] | 2 µg/mL
32 | CCCCc1c2[n+](cc3c(OC)c(OC)ccc13)CCc1cc3c(cc1-2)OCO3 | inactive
33 | CCCCCCCc1c2[n+](cc3c(OC)c(OC)ccc13)CCc1cc3c(cc1-2)OCO3 | inactive
34 | CCCCCCCCc1c2[n+](cc3c(OC)c(OC)ccc13)CCc1cc(OCc3ccccc3)c(OCc3ccccc3)cc1-2.[Cl-] | 8 µg/mL
35 | CO[C@H]1/C=C/O[C@@]2(C)Oc3c(C)c(O)c4c(O)c(c(/C=N/N5CCN(C)CC5)c(O)c4c3C2=O)NC(=O)/C(C)=C\C=C\[C@H](C)[C@H](O)[C@@H](C)[C@@H](O)[C@@H](C)[C@H](OC(C)=O)[C@@H]1C [RIFAMPIN] | 0.0625 µg/mL (≈ 0.0759 µM)
36 | CCCCCCCCc1c2[n+](cc3c(OC(=O)c4ccc(OC)cc4)c(OC)ccc13)CCc1cc3c(cc1-2)OCO3.[Cl-] | 4 µg/mL
37 | CCCCCCCCc1c2[n+](cc3c(OC)c(OC)ccc13)CCc1cc3c(cc1-2)OCCO3.[Cl-] | 2 µg/mL
38 | CCCCCCCCc1c2[n+](cc3c(OCCCC)c(OC)ccc13)CCc1cc(OCCCC)c(O)cc1-2.[Cl-] | 8 µg/mL
39 | CCCCCCCCc1c2[n+](cc3c(O)c(OC)ccc13)CCc1cc3c(cc1-2)OCO3.[Cl-] | 4 µg/mL
